Test: Plasma triptorelin concentration
Type: in vivo, Chinese children
Settings: human, im, 15 mg, SD
Outline: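 Children with CPP (age-limited, ≥20 kg) received 15 mg of the test compound's pamoate salt (delivering 11.25 mg) by intramuscular injection into the upper outer buttock on day 1 and months 3, 6 and 9. Sparse plasma sampling was done pre-dose, 4 h post-injection on day 1, at month 3 (pre-dose) and at month 6. Concentrations were measured by validated LC-MS/MS and reported as means.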

CC(C)C[C@H](NC(=O)[C@@H](Cc1c[nH]c2ccccc12)NC(=O)[C@H](Cc1ccc(O)cc1)NC(=O)[C@H](CO)NC(=O)[C@H](Cc1c[nH]c2ccccc12)NC(=O)[C@H](Cc1c[nH]cn1)NC(=O)[C@@H]1CCC(=O)N1)C(=O)N[C@@H](CCCNC(=N)N)C(=O)N1CCC[C@H]1C(=O)NCC(N)=O [triptorelin]
level at 4 h: 47.6 ± 23.9 ng/mL
